Laboratory results from ChEMBL document CHEMBL3414546, “Design, synthesis and structure-activity relationship of oxazolidinone derivatives containing novel S4 ligand as FXa inhibitors” (Eur J Med Chem, 2015).
Values after ≈ are worked out from the molar mass of the structure shown.

Legend:
[1] = target: T1, Coagulation factor X (Homo sapiens, UniProt P00742); assay: Inhibition of human F10a using S-2765 as substrate at 0.1 uM after 45 mins by spectra max analysis relative to control
Outline: (§1)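 Purified human FXa (10 ng) was used with chromogenic substrate S-2765 at 500 µM in 50 mM Tris-HCl pH 7.5, […], 1 mM CaCl2 and 2.5% DMSO (final). Compound was incubated for 45 min at 37 °C, and absorbance was read at 405 nm. Percent inhibition came from reaction velocity versus DMSO control. IC50 was taken from a plot of inhibition against concentration.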

[2] = target: T2, Coagulation factor X (Oryctolagus cuniculus, UniProt O19045); assay: Inhibition of F10a in rabbit plasma assessed as doubling of prothombin time
T2 sequence (O19045 whole entry): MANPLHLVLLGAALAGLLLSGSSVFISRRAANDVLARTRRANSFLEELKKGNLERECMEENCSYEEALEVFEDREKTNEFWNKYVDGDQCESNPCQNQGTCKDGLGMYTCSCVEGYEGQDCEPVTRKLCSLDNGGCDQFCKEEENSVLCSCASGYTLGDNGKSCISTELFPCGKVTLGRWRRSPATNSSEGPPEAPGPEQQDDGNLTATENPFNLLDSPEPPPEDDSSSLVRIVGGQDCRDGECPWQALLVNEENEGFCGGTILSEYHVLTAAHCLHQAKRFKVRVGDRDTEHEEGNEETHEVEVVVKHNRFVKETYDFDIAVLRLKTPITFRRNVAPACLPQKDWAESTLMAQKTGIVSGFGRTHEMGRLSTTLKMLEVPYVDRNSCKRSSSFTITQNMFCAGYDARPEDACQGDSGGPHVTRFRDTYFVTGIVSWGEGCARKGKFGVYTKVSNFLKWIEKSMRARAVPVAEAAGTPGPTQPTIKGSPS
Outline: (§2)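 Citrated (3.8% sodium citrate) blood from healthy human volunteers or rabbit was spun at 2000 g for 10 min. The DMSO stock was diluted in plasma, 5–7 inhibitor concentrations were tested, and prothrombin time was read with Thromborel-S on an automated temperature-controlled coagulometer in duplicate. PTCT2 (the concentration doubling clotting time) came from regression of the concentration-response curve.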

[3] = target: T1, Coagulation factor X; assay: Inhibition of F10a in human plasma assessed as doubling of prothombin time; outline: as §2
[4] = target: T2, Coagulation factor X; assay: Inhibition of F10a in rabbit plasma assessed as doubling of activated partial thromboplastin time
Outline: (§3)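 Plasma came from human volunteer or rabbit blood anticoagulated with 3.8% sodium citrate and centrifuged at 2000 g for 10 min. The DMSO stock was serially diluted in plasma. Clotting time was measured on control plasma and on plasma with five to seven inhibitor concentrations. The concentration doubling clotting time was estimated from the concentration-response curve.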

[5] = target: T1, Coagulation factor X; assay: Inhibition of F10a in human plasma assessed as doubling of activated partial thromboplastin time; outline: as §3
[6] = Solubility of the compound by Chinese pharmacopoeia 2010 edition of the second collection method; format: physicochemical
[7] = target: T1, Coagulation factor X; assay: Inhibition of human F10a using S-2765 as substrate after 45 mins by spectra max analysis; outline: as §1

T1 sequence (P00742 41-179 limits assumed): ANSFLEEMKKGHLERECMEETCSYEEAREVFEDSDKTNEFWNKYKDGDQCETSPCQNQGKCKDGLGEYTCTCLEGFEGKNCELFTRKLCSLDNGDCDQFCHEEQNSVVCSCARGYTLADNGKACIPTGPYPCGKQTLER
T1 sequence (P00742 235-488 limits assumed): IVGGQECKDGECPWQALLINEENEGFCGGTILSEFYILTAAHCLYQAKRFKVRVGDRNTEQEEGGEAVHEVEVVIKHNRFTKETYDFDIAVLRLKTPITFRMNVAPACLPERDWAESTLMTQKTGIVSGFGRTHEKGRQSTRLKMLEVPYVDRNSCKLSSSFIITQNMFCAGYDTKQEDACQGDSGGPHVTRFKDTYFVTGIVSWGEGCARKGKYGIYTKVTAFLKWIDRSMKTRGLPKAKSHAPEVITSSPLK

CN1CCN(Cc2cc3ccccc3n2-c2ccc(N3C[C@H](CNC(=O)c4ccc(Cl)s4)OC3=O)cc2)CC1
inhibition [1]: 45% | IC50 [2]: 13300 nM | IC50 [3]: 11300 nM

CNCc1csc(-c2ccc(N3C[C@H](CNC(=O)c4ccc(Cl)s4)OC3=O)cc2)n1
inhibition [1]: 89% | IC50 [4]: 1910 nM | IC50 [5]: 1870 nM | IC50 [2]: 1660 nM | IC50 [3]: 1650 nM

CC1CCN(Cc2cccn2-c2ccc(N3C[C@H](CNC(=O)c4ccc(Cl)s4)OC3=O)cc2)CC1
inhibition [1]: 70% | IC50 [4]: 3780 nM | IC50 [5]: 3530 nM | IC50 [2]: 3450 nM | IC50 [3]: 3220 nM

O=C(NC[C@H]1CN(c2ccc(-n3c(CN4CCOCC4)cc4ccccc43)cc2)C(=O)O1)c1ccc(Cl)s1
inhibition [1]: 58% | solubility [6]: 25.8 µg/mL (≈ 46.8 µM) | IC50 [5]: 11200 nM | IC50 [2]: 11100 nM | IC50 [3]: 10100 nM

CN(C)Cc1cc2ccccc2n1-c1ccc(N2C[C@H](CNC(=O)c3ccc(Cl)s3)OC2=O)cc1
inhibition [1]: 69% | IC50 [4]: 6230 nM | IC50 [5]: 6020 nM | IC50 [2]: 5920 nM | IC50 [3]: 5780 nM

CN1CCN(Cc2csc(-c3ccc(N4C[C@H](CNC(=O)c5ccc(Cl)s5)OC4=O)cc3)n2)CC1
inhibition [1]: 56% | IC50 [4]: 5120 nM | solubility [6]: 33.2 µg/mL (≈ 62.4 µM) | IC50 [5]: 4120 nM | IC50 [2]: 4230 nM | IC50 [3]: 3850 nM

CCN(CC)Cc1csc(-c2ccc(N3C[C@H](CNC(=O)c4ccc(Cl)s4)OC3=O)cc2)n1
inhibition [1]: 100% | IC50 [4]: 1030 nM | IC50 [5]: 820 nM | IC50 [2]: 720 nM | IC50 [7]: 9.46 nM | IC50 [3]: 510 nM

O=C(NC[C@H]1CN(c2ccc(-c3nc(CN4CCCCC4)cs3)cc2)C(=O)O1)c1ccc(Cl)s1
inhibition [1]: 72% | IC50 [4]: 3460 nM | IC50 [5]: 2950 nM | IC50 [2]: 3120 nM | IC50 [3]: 2720 nM

O=C(NC[C@H]1CN(c2ccc(-n3cccc3CN3CCC3)cc2)C(=O)O1)c1ccc(Cl)s1
inhibition [1]: 92% | IC50 [4]: 1520 nM | IC50 [5]: 1310 nM | IC50 [2]: 810 nM | IC50 [3]: 700 nM

O=C(NC[C@H]1CN(c2ccc(-c3nc(CN4CCCC4)cs3)cc2)C(=O)O1)c1ccc(Cl)s1
inhibition [1]: 79% | IC50 [4]: 3040 nM | IC50 [5]: 2710 nM | IC50 [2]: 2780 nM | IC50 [3]: 2420 nM

O=C(NC[C@H]1CN(c2ccc(-n3c(CN4CCCCC4)cc4ccccc43)cc2)C(=O)O1)c1ccc(Cl)s1
inhibition [1]: 52% | IC50 [2]: 11500 nM | IC50 [3]: 11000 nM

CN1CCN(Cc2cccn2-c2ccc(N3C[C@H](CNC(=O)c4ccc(Cl)s4)OC3=O)cc2)CC1
inhibition [1]: 71% | IC50 [4]: 4140 nM | IC50 [5]: 4010 nM | IC50 [2]: 3900 nM | IC50 [3]: 3800 nM

O=C(NC[C@H]1CN(c2ccc(-n3cccc3CN3CCCC3)cc2)C(=O)O1)c1ccc(Cl)s1
inhibition [1]: 89% | IC50 [4]: 1980 nM | IC50 [5]: 1710 nM | IC50 [2]: 1580 nM | IC50 [3]: 1420 nM

CCNCc1csc(-c2ccc(N3C[C@H](CNC(=O)c4ccc(Cl)s4)OC3=O)cc2)n1
inhibition [1]: 93% | IC50 [4]: 1160 nM | IC50 [5]: 790 nM | IC50 [2]: 890 nM | IC50 [3]: 650 nM

O=C(NC[C@H]1CN(c2cc(F)c(-n3cccc3CN3CCCC3)c(F)c2)C(=O)O1)c1ccc(Cl)s1
inhibition [1]: 73% | IC50 [4]: 3670 nM | solubility [6]: 20.4 µg/mL (≈ 39.2 µM) | IC50 [5]: 3060 nM | IC50 [2]: 2980 nM | IC50 [3]: 2790 nM

O=C(NC[C@H]1CN(c2ccc(N3CCOCC3=O)cc2)C(=O)O1)c1ccc(Cl)s1 [RIVAROXABAN]
inhibition [1]: 100% | IC50 [4]: 860 nM | IC50 [2]: 510 nM

CN(C)Cc1csc(-c2ccc(N3C[C@H](CNC(=O)c4ccc(Cl)s4)OC3=O)cc2)n1
inhibition [1]: 91% | IC50 [4]: 1240 nM | IC50 [5]: 980 nM | IC50 [2]: 920 nM | IC50 [3]: 870 nM

O=C(NC[C@H]1CN(c2ccc(-n3cccc3CN3CCOCC3)cc2)C(=O)O1)c1ccc(Cl)s1
inhibition [1]: 76% | IC50 [4]: 3520 nM | IC50 [5]: 3310 nM | IC50 [2]: 3190 nM | IC50 [3]: 2930 nM

CN(C)Cc1cccn1-c1ccc(N2C[C@H](CNC(=O)c3ccc(Cl)s3)OC2=O)cc1
inhibition [1]: 98% | IC50 [4]: 1390 nM | IC50 [5]: 1200 nM | IC50 [2]: 780 nM | IC50 [7]: 7.24 nM | IC50 [3]: 610 nM

O=C(NC[C@H]1CN(c2ccc(-c3nc(CN4CCOCC4)cs3)cc2)C(=O)O1)c1ccc(Cl)s1
inhibition [1]: 62% | IC50 [4]: 4790 nM | IC50 [5]: 3810 nM | IC50 [2]: 4060 nM | IC50 [3]: 3600 nM

CCN(CC)Cc1cc2ccccc2n1-c1ccc(N2C[C@H](CNC(=O)c3ccc(Cl)s3)OC2=O)cc1
inhibition [1]: 61% | IC50 [4]: 6110 nM | IC50 [5]: 5450 nM | IC50 [2]: 6020 nM | IC50 [3]: 5320 nM

CCN(CC)Cc1cccn1-c1ccc(N2C[C@H](CNC(=O)c3ccc(Cl)s3)OC2=O)cc1
inhibition [1]: 100% | IC50 [4]: 750 nM | solubility [6]: 6.9 µg/mL (≈ 14.2 µM) | IC50 [5]: 300 nM | IC50 [2]: 460 nM | IC50 [7]: 2.01 nM | IC50 [3]: 150 nM

CC1CCN(Cc2csc(-c3ccc(N4C[C@H](CNC(=O)c5ccc(Cl)s5)OC4=O)cc3)n2)CC1
inhibition [1]: 68% | IC50 [4]: 4020 nM | IC50 [5]: 3390 nM | IC50 [2]: 3780 nM | IC50 [3]: 3030 nM

CN(C)Cc1cccn1-c1ccc(N2C[C@H](CNC(=O)c3ccc(Cl)s3)OC2=O)cc1F
inhibition [1]: 90% | IC50 [4]: 1580 nM | solubility [6]: 10.2 µg/mL (≈ 21.4 µM) | IC50 [5]: 1330 nM | IC50 [2]: 910 nM | IC50 [7]: 6.58 nM | IC50 [3]: 650 nM

CN(C)Cc1cccn1-c1cc(F)c(N2C[C@H](CNC(=O)c3ccc(Cl)s3)OC2=O)c(F)c1
inhibition [1]: 88% | IC50 [4]: 2560 nM | IC50 [5]: 2310 nM | IC50 [2]: 1980 nM | IC50 [3]: 1830 nM

O=C(NC[C@H]1CN(c2ccc(-n3cccc3CN3CCCCC3)cc2)C(=O)O1)c1ccc(Cl)s1
inhibition [1]: 82% | IC50 [4]: 3230 nM | IC50 [5]: 2850 nM | IC50 [2]: 2890 nM | IC50 [3]: 2620 nM

CC1CCN(Cc2cc3ccccc3n2-c2ccc(N3C[C@H](CNC(=O)c4ccc(Cl)s4)OC3=O)cc2)CC1
inhibition [1]: 56% | IC50 [4]: 13100 nM | IC50 [5]: 11900 nM | IC50 [2]: 12100 nM | IC50 [3]: 10500 nM
